The values that follow come from ChEMBL document CHEMBL3217641, “Structure-function study of gemini derivatives with two different side chains at C-20, Gemini-0072 and Gemini-0097” (Medchemcomm, 2011).

Assay [1] has as its target T1, Vitamin D3 receptor A (Danio rerio) (UniProt Q9PTN2).
T1 sequence (whole entry): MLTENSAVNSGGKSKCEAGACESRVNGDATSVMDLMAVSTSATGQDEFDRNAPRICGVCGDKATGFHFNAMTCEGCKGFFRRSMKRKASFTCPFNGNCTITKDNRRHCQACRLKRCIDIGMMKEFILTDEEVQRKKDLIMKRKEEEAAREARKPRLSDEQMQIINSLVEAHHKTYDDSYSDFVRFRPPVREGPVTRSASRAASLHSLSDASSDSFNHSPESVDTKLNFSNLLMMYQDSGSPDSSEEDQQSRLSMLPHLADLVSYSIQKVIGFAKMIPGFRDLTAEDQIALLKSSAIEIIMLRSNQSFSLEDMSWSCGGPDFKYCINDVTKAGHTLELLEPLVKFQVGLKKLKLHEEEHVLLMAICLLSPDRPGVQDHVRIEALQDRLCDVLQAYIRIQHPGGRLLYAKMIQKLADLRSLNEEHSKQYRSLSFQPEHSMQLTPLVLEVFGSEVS
The assay can be described thus: Agonist activity at zebrafish gal4-VDR LBD expressed in human MCF7 cells by luciferase reporter gene based transactivation assay relative to 1alpha,25(OH)2D3. It counts as cell-based. Conditions: tested as the 2H-labelled form. The method, boiled down:
(§1)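 Transient transfection of MCF-7 cells (10^5/well, grown overnight in phenol red-free DMEM with 10% charcoal-treated FBS, gentamicin, insulin) with Gal4DBD-zVDR(156–453), ptk-LUC reporter, β-galactosidase control and carrier plasmid via jetPEI. After 10 h, ligands at 0.1, 1, 10, 100 nM versus DMSO solvent for 24 h. Luciferase normalized to β-galactosidase; triplicates, mean and S.D.; EC50 derived.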
Background: A reporter such as luciferase makes a cellular process visible.

The target of assay [2] is T1, Vitamin D3 receptor A (Danio rerio). The assay can be described thus: Agonist activity at zebrafish gal4-VDR LBD expressed in human MCF7 cells by luciferase reporter gene based transactivation assay relative to parental gemini. As to conditions: tested as the 2H-labelled form. In kind it is cell-based. The method, boiled down: as §1
Assay [3] can be described thus: Antiproliferative activity against ER positive human MCF10CA1a cells after 3 days by [3H]thymidine uptake assay relative to 1alpha,25(OH)2D3. In kind it is functional.
Assay [4] can be described thus: Antiproliferative activity against ER negative human MCF10DCIS.com cells after 3 days by [3H]thymidine uptake assay relative to 1alpha,25(OH)2D3.
Assay [5] in a line: Antiproliferative activity against ER negative human MCF10DCIS.com cells after 3 days by [3H]thymidine uptake assay.
A short description of assay [6]: Antiproliferative activity against ER positive human MCF10AT1 cells after 3 days by [3H]thymidine uptake assay. It counts as functional.
Assay [7] in a line: Antiproliferative activity against ER positive human MCF10AT1 cells after 3 days by [3H]thymidine uptake assay relative to 1alpha,25(OH)2D3. It counts as functional.
Assay [8] in a line: Antiproliferative activity against ER positive human MCF10CA1a cells after 3 days by [3H]thymidine uptake assay. In kind it is functional.
For assay [9], the target named is T2, Vitamin D3 receptor A (Danio rerio, UniProt Q9PTN2).
T2 sequence (Q9PTN2 whole entry): T1 sequence (whole entry)
The assay can be described thus: Agonist activity at zebrafish gal4-VDR LBD expressed in human MCF7 cells by luciferase reporter gene based transactivation assay. In kind it is cell-based. The method, boiled down: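 MCF-7 cells (10^5/well) were grown overnight in phenol red-free DMEM with 10% charcoal-treated FBS and 0.6 μg/ml insulin. They were transfected with jetPEI using Gal4DBD-zVDR(156–453) (25 ng), ptk-LUC reporter (250 ng) and β-galactosidase control (50 ng). After 10 h, ligand at 0.1–100 nM or DMSO solvent was added. After 24 h, luciferase was read, normalized to β-gal, in triplicate.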

Molecules are shown by their SMILES.

For `CC(C)(O)CCC[C@@H](CC#CC(O)(C(F)(F)F)C(F)(F)F)[C@H]1CC[C@H]2/C(=C/C=C3C[C@H](O)C[C@@H](O)C3)CCC[C@]12C`, the fold change (FC) in assay [1] is 36; in assay [2], 8.
Regarding `CC(C)(O)CCC[C@H](CC#CC(O)(C(F)(F)F)C(F)(F)F)[C@H]1CC[C@H]2/C(=C/C=C3C[C@H](O)C[C@@H](O)C3)CCC[C@]12C`, the fold change (FC) in assay [1] worked out at 22; in assay [2], 5.
By IC50 is commonly meant the midpoint of a concentration-inhibition curve. One may read the EC50 as the concentration that produces a half-maximal response. A high value points to weaker potency. As to `[2H]C([2H])([2H])C(O)(CCC[C@@H](CC#CC(O)(C(F)(F)F)C(F)(F)F)[C@H]1CC[C@H]2/C(=C/C=C3C[C@H](O)C[C@@H](O)C3)CCC[C@]12C)C([2H])([2H])[2H]`, the “fold change (FC)” value in assay [3], in [4] and in [7] was 10 throughout. For the same compound, the IC50 in assay [5] stood at 0.23 nM; in assay [6], 0.23 nM; in [8], 0.09 nM. In assay [9], this compound yielded an EC50 of 0.15 nM.
Compound `C=C1/C(=C\C=C2/CCC[C@]3(C)[C@@H](C(CCCC(C)(C)O)CCCC(C)(C)O)CC[C@@H]23)C[C@H](O)C[C@H]1O` registered an EC50 in assay [9] of 1.2 nM.
Turning to `[2H]C([2H])([2H])C(O)(CCC[C@H](CC#CC(O)(C(F)(F)F)C(F)(F)F)[C@H]1CC[C@H]2/C(=C/C=C3C[C@H](O)C[C@@H](O)C3)CCC[C@]12C)C([2H])([2H])[2H]`, the “fold change (FC)” value in assay [3], in assay [4] and in assay [7] was 10 each time. Moreover, the IC50 in assay [5] was 0.36 nM; in [6], 0.51 nM; in assay [8], 0.15 nM. Also, the midpoint of the response in assay [9], the EC50, lay at 0.25 nM.
